Measured values as given in ChEMBL document CHEMBL1177889, “Synthesis of novel peptidomimetics as inhibitors of protozoan cysteine proteases falcipain-2 and rhodesain” (Eur J Med Chem, 2010).

Key:
[1] = molecular target: T1, Falcipain 2 (Plasmodium falciparum) (UniProt Q9N6S8); experiment: Inhibition of Plasmodium falciparum falcipain-2 at 30 uM after 10 to 15 min
T1 sequence (whole entry): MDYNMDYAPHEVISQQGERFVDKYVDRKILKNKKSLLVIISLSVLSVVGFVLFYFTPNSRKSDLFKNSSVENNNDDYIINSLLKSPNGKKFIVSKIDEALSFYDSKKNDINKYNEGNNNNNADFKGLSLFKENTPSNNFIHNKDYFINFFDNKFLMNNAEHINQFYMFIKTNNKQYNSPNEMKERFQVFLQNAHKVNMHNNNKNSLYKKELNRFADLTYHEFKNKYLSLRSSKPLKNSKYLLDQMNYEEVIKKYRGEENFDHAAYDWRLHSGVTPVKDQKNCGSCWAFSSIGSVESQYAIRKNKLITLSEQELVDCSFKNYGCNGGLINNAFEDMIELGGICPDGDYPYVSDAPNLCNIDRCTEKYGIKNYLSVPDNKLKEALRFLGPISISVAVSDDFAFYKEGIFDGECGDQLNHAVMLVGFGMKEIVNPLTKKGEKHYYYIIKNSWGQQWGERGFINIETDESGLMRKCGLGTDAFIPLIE
How it was run: (§1)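 Single-concentration screen with Cbz-Phe-Arg-AMC at 40 µM (FP-2) or 10 µM (rhodesain). Hydrolysis product release read continuously over 10 min. DMSO served as negative control and E-64 as positive control. Inhibition expressed as percent versus DMSO.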

[2] = system: Plasmodium falciparum; experiment: Antiplasmodial activity against Plasmodium falciparum FCBR infected in human RBC; assay type: functional, organism-based; conditions: FCBR/Columbia
[3] = system: Trypanosoma brucei brucei; experiment: Antitrypanosomal activity against Trypanosoma brucei brucei TC 221 after 48 hrs by alamar blue assay; conditions: TC 221, 48 h
[4] = molecular target: Rhodesain (Trypanosoma brucei rhodesiense, UniProt Q95PM0); experiment: Inhibition of Trypanosoma brucei rhodesiense rhodesain after 10 to 15 mins
How it was run: (§2)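 Recombinant enzymes, FP-2 expressed in E. coli. Run in 50 mM sodium acetate pH 5.5 with 10 mM DTT. Substrate Cbz-Phe-Arg-AMC at 40 µM for FP-2 and 10 µM for rhodesain. Fluorescence (ex 365/em 460) followed continuously for 10–15 min at room temperature. Kiapp taken from Dixon plots and corrected to Ki using Km 21.5 µM (FP-2) or 0.9 µM (rhodesain). Each assay run twice.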

[5] = molecular target: T2, Falcipain 2 (Plasmodium falciparum, UniProt Q9N6S8); experiment: Inhibition of Plasmodium falciparum falcipain-2 after 10 to 15 min; how it was run: as §2
T2 sequence (Q9N6S8 whole entry): T1 sequence (whole entry)

[6] = molecular target: Rhodesain (Trypanosoma brucei rhodesiense) (UniProt Q95PM0); experiment: Inhibition of Trypanosoma brucei rhodesiense rhodesain at 100 uM after 10 to 15 mins; how it was run: as §1
Rhodesain (Trypanosoma brucei rhodesiense), sequence (Q95PM0 1-450): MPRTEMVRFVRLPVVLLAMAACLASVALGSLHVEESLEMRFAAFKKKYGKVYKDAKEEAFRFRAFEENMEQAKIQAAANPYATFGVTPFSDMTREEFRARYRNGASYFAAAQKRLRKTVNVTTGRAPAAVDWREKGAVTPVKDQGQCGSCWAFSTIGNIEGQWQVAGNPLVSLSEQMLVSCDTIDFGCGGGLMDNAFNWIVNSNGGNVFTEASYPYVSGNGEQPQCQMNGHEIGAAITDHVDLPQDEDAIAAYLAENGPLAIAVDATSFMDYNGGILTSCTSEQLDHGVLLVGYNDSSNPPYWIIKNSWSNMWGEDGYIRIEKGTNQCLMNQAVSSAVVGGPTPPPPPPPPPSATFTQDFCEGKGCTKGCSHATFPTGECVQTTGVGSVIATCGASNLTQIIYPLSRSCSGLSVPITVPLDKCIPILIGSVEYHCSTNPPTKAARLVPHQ

Rhodesain, sequence (Q95PM0 whole entry): as the sequence (Q95PM0 1-450) above

Row | Compound | inhibition [1] [%] | IC50 [2] [µM] | IC50 [3] [µM] | Ki [4] [µM] | Ki [5] [µM] | inhibition [6] [%]
1 | CC(C)(C)S[C@H]1OC(=O)C[C@@H]1NC(=O)CN1C(=O)[C@@H](COC(=O)Nc2ccc(Cl)cc2C(F)(F)F)N=C(c2ccccc2)c2ccccc21 | > 50 | 28.5 | 14.2 | 0.7 | 8.2 | –
2 | O=C(CN1C(=O)[C@@H](COC(=O)Nc2ccc(Cl)cc2C(F)(F)F)N=C(c2ccccc2)c2ccccc21)N[C@H]1CC(=O)O[C@H]1OCc1ccccc1 | < 30 | – | – | – | – | –
3 | O=C(CN1C(=O)[C@@H](COC(=O)Nc2ccc(Cl)cc2C(F)(F)F)N=C(c2ccccc2)c2ccccc21)N[C@H]1CC(=O)O[C@@H]1OCc1ccccc1 | > 50 | 49.5 | – | 0.8 | 8.9 | –
4 | CC(C)C[C@H](NC(=O)[C@H]1O[C@@H]1C(=O)O)C(=O)NCCCCN=C(N)N [E-64] | – | 9.3 | – | – | 40.3 | –
5 | O=C(CN1C(=O)[C@@H](COC(=O)Nc2ccc(Cl)cc2C(F)(F)F)N=C(c2ccccc2)c2ccccc21)N[C@H]1CC(=O)OC1O (some centres not stated) | – | > 100 | – | – | 4 | 30
6 | NCCCC(N)(C(=O)O)C(F)F (configuration not stated) [EFLORNITHINE] | – | – | 22.9 | – | – | –
7 | CC(C)(C)S[C@@H]1OC(=O)C[C@@H]1NC(=O)CN1C(=O)[C@@H](COC(=O)Nc2ccc(Cl)cc2C(F)(F)F)N=C(c2ccccc2)c2ccccc21 | < 30 | – | – | – | – | –
